ChEMBL document CHEMBL5390224, “Design, synthesis, and biological evaluation of a novel series of 1,2,4-oxadiazole inhibitors of SLACK potassium channels: Identification of in vitro tool VU0935685” (Bioorg Med Chem, 2023)
Calls of active or inactive are those of the source. No cut-off for these calls is given here.

How the values were obtained:
[1] = system: HEK293; test: Inhibition of wild-type human SLACK expressed in HEK293 cells assessed as efficacy at 30 uM by thallium flux assay relative to control; format: cell-based
Procedure, shortened: (§1)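 Stable monoclonal HEK293 lines (WT or A934T SLACK) plated 20,000 cells/well; loaded 1 h at room temperature with Thallo-AM dye, 1.25 mM probenecid, masking dye, 0.3% Pluronic F-127 in buffer with 2.7 mM RbCl, pH 7.3. Compound preincubated 120 s, then Tl2SO4 stimulus (2.5 mM); fluorescence read 120 s. Concentration–response 1.5 nM–30 μM in half-log steps, ≥3 replicate wells.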

[2] = Inhibition of human SLACK A934T mutant expressed in HEK293 cells by thallium flux assay; format: cell-based; procedure, shortened: as §1
[3] = Inhibition of wild-type human SLACK expressed in CHO cells by whole cell voltage clamp electrophysiology assay; format: cell-based; conditions: Cricetulus griseus
Procedure, shortened: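 Automated whole-cell patch clamp at room temperature. External (mM): NaCl 105, KCl 4, MgCl2 1, CaCl2 5, HEPES 10, NMDG-Cl 40, pH 7.4. Internal: NaCl 70, KF 70, KCl 10, EGTA 5, HEPES 5, pH 7.2. Concentrations 0.125–30 μM in half-log steps, ≥3 cells per series.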

[4] = system: CHO; test: Inhibition of wild-type human SLACK expressed in CHO cells assessed as efficacy at 30 uM by whole cell voltage clamp electrophysiology assay; format: cell-based; conditions: Cricetulus griseus
[5] = target: T1, Potassium channel subfamily T member 2 (Homo sapiens, UniProt Q6UVM3); test: Inhibition of SLICK (unknown origin) expressed in HEK293 cells by thallium flux assay; format: cell-based
T1 sequence (Q6UVM3 whole entry): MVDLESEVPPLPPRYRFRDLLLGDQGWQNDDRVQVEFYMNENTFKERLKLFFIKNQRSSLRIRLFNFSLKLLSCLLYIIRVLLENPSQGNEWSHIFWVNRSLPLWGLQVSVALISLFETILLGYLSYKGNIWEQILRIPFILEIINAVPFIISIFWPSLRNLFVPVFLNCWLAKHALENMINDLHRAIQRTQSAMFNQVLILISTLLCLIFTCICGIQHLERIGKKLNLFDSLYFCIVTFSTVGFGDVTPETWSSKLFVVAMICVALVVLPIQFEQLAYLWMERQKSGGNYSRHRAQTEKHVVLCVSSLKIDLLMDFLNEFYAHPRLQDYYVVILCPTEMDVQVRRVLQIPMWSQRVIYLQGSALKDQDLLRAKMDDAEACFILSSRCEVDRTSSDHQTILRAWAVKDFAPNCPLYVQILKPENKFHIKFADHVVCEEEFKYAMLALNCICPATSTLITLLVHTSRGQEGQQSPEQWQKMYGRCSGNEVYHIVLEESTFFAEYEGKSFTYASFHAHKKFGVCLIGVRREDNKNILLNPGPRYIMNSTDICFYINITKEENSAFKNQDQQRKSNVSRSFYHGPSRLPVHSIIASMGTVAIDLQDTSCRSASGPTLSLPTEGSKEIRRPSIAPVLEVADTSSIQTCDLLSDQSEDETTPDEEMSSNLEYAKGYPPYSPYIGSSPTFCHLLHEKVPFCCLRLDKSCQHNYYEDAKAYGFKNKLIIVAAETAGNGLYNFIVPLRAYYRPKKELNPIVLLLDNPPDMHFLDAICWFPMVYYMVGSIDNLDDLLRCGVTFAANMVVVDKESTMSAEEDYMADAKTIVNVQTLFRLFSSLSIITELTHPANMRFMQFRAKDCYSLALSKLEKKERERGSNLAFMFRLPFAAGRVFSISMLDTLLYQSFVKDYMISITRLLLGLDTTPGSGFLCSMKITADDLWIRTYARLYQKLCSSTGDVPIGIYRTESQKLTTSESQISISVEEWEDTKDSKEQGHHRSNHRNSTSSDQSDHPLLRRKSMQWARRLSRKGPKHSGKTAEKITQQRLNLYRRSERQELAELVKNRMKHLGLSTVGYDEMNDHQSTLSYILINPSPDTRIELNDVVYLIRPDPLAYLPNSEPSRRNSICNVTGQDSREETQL

[6] = system: HEK293; test: Inhibition of human SLACK A934T mutant expressed in HEK293 cells assessed as efficacy at 30 uM by thallium flux assay relative to control; format: cell-based; procedure, shortened: as §1
[7] = target: Calcium-activated potassium channel subunit alpha-1 (Homo sapiens) (UniProt Q12791); test: Inhibition of Maxi-K (unknown origin) expressed in HEK293 cells by thallium flux assay; format: cell-based
[8] = Metabolic stability in mouse liver microsomes assessed as compound remaining measured after 10 min in presence of NADPH; format: ADME, Microsome
Procedure, shortened: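 Mouse liver microsomes (0.5 mg/mL) with compound (5 μM) preincubated 5 min at 37 °C in 100 mM potassium phosphate, pH 7.4. Reaction started with NADPH (1 mM) plus MgCl2 (3 mM). Samples at 0 and 10 min quenched in cold acetonitrile with internal standard; percent remaining by LC/MS/MS.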

[9] = target: T2, Potassium channel subfamily T member 2 (Homo sapiens) (UniProt Q6UVM3); test: Inhibition of SLICK (unknown origin) expressed in HEK293 cells assessed as efficacy at 30 uM by thallium flux assay relative to control; format: cell-based
T2 sequence (whole entry): T1 sequence (Q6UVM3 whole entry)

[10] = Plasma protein binding in mouse assessed as unbound fraction by equilibrium dialysis method; format: ADME, cell-free
Procedure, shortened: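 Equilibrium dialysis, 12–14 K MWCO cellulose membrane: plasma spiked to 5 μM final versus 25 mM phosphate buffer pH 7.4, 6 h at 37 °C, shaking 200 rpm. Both sides matrix-matched, acetonitrile extraction with internal standard, LC/MS/MS quantitation. Triplicate.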

[11] = target: Calcium-activated potassium channel subunit alpha-1 (Homo sapiens) (UniProt Q12791); test: Inhibition of Maxi-K (unknown origin) expressed in HEK293 cells assessed as efficacy at 30 uM by thallium flux assay relative to control; format: cell-based
[12] = Inhibition of wild-type human SLACK expressed in HEK293 cells by thallium flux assay; format: cell-based; procedure, shortened: as §1
[13] = Activation of wild-type human SLACK expressed in HEK293 cells by thallium flux assay; format: cell-based
Procedure, shortened: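 Stable monoclonal HEK293 line with WT SLACK, dye-loaded 1 h at room temperature (Thallo-AM, probenecid, masking dye, Pluronic), pH 7.3 buffer. Compound added 120 s before Tl2SO4 stimulus (2.5 mM), kinetic fluorescence imaging 120 s. Concentrations 1.5 nM–30 μM, half-log steps, ≥3 replicate wells per series.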

[14] = system: HEK293; test: Activation of wild-type human SLACK expressed in HEK293 cells assessed as efficacy at 30 uM by thallium flux assay relative to control; format: cell-based
[15] = target: Voltage-gated inwardly rectifying potassium channel KCNH2 (Homo sapiens, UniProt Q12809); test: Inhibition of human ERG expressed in HEK293 cells at 10 uM by thallium flux assay; format: toxicity, cell-based; conditions: hek293, 10 µM
[16] = Apparent permeability in MDCK-MDR1 cells by bidirectional permeability assay; format: ADME, cell-based, Canis lupus familiaris; conditions: dog
[17] = Efflux ratio of permeability in MDCK-MDR1 cells assessed as P-glycoprotein mediated efflux; format: ADME, cell-based, Canis lupus familiaris; conditions: dog

Chain of Calcium-activated potassium channel subunit alpha-1 (Homo sapiens) (Q12791 whole entry): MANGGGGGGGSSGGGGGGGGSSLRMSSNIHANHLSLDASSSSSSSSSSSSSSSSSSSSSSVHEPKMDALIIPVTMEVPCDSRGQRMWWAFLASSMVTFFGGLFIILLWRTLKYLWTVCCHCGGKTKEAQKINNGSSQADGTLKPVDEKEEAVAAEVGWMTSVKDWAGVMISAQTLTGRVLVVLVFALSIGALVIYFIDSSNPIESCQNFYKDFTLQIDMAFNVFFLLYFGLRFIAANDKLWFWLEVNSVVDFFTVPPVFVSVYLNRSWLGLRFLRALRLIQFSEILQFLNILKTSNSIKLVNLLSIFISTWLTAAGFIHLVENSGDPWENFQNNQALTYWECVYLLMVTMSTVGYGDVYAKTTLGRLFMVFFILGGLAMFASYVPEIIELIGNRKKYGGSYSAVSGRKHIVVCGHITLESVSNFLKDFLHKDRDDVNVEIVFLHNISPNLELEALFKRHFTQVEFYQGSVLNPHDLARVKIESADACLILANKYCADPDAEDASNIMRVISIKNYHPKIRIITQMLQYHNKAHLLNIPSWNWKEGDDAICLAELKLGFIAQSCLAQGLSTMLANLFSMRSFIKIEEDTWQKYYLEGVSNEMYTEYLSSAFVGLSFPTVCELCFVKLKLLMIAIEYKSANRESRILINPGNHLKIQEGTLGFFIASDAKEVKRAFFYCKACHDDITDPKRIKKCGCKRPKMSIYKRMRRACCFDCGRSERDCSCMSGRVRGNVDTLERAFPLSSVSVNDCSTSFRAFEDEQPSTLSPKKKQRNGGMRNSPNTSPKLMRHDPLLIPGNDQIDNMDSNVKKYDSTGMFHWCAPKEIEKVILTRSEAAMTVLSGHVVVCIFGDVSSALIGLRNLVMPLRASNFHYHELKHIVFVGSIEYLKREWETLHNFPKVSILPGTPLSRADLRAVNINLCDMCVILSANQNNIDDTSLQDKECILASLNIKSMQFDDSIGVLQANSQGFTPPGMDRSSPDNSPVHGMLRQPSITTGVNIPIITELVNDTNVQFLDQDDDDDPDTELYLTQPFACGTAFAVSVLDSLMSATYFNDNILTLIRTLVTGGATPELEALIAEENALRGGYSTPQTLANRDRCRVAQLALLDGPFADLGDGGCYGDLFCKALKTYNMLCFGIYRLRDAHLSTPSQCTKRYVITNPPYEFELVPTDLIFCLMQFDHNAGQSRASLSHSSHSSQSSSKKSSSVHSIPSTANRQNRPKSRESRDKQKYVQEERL
Chain of Voltage-gated inwardly rectifying potassium channel KCNH2 (Q12809 whole entry): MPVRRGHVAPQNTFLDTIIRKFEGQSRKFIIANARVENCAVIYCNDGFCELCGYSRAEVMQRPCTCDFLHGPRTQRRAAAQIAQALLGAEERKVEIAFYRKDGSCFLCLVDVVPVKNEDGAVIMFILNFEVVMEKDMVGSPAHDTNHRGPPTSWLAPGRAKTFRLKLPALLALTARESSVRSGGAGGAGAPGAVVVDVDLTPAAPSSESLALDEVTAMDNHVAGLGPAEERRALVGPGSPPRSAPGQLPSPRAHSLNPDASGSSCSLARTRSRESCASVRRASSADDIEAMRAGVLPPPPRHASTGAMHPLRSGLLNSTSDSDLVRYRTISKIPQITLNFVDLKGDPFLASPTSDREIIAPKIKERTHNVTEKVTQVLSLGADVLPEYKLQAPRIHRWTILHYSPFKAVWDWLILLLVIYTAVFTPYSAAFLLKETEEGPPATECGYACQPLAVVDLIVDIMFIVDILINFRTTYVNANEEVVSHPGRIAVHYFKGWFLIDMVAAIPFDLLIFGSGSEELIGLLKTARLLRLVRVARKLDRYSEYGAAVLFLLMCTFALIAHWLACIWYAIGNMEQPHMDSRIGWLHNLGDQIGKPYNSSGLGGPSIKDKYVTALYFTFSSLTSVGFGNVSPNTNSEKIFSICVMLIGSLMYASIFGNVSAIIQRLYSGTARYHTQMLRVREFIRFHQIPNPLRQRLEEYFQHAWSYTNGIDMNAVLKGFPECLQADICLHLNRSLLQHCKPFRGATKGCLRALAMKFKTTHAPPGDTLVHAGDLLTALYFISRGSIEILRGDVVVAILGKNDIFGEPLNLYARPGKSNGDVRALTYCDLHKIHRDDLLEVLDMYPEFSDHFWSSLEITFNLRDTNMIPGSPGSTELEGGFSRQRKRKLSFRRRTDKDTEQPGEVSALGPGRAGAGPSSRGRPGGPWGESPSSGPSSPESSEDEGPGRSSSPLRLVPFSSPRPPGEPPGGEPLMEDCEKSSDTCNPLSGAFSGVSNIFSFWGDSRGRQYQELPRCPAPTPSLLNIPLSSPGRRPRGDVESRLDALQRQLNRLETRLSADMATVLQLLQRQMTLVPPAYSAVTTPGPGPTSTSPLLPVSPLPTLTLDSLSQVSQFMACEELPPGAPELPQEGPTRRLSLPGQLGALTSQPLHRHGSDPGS

| IC50 [2] [nM] | IC50 [3] [nM] | IC50 [5] [nM] | inhibition [7] | Activity [8] [%] | Efficacy [9] [%] | Fu [10] | Efficacy [11] | Structure (SMILES) | Efficacy [1] [%] | Efficacy [4] [%] | Efficacy [6] [%] | also measured |
| --- | --- | --- | --- | --- | --- | --- | --- | --- | --- | --- | --- | --- |
| 2600 | 1630 | > 10000 | inactive | 19 | 55 | < 0.01 | inactive | O=S(=O)(c1cccc2c1OCCC2)N1CC(c2nc(-c3ccc(F)cc3)no2)C1 | 93 | 100 | 104 | – |
| 2300 | 1040 | > 10000 | – | 63 | – | 0.012 | – | [2H]C([2H])([2H])C([2H])([2H])Oc1ccccc1S(=O)(=O)N1CC(c2nc(-c3ccc(F)cc3)no2)C1 | – | – | – | IC50 [12]: 5400 nM |
| – | – | – | – | – | – | – | – | Cc1ccccc1S(=O)(=O)N1CC(c2nc(-c3ccsc3)no2)C1 | – | – | – | EC50 [13]: 6100 nM; Efficacy ([14]; filed as activator): 44% |
| 4300 | 1760 | > 10000 | inactive | 21 | 35 | < 0.01 | inactive | CCOc1ccccc1S(=O)(=O)N1CCC(c2nc(-c3ccc(F)cc3)no2)CC1 | 105 | 100 | 129 | – |
| – | – | – | – | – | – | – | – | COc1ccccc1S(=O)(=O)N1CC(c2nc(-c3ccsc3)no2)C1 | – | – | – | EC50 [13]: 8100 nM; Efficacy [14]: 29% |
| – | – | – | – | – | – | – | – | COc1ccc(S(=O)(=O)N2CC(c3nc(-c4ccsc4)no3)C2)cc1 | – | – | – | EC50 [13]: 3200 nM; Efficacy ([14]; filed as activator): 51% |
| 2500 | 1760 | > 10000 | inactive | 57 | 27 | 0.012 | inactive | O=S(=O)(c1ccccc1OCC(F)(F)F)N1CC(c2nc(-c3ccc(F)cc3)no2)C1 | 91 | 100 | 72 | – |
| 1000 | 1000 | 2300 | inactive | 58 | 50 | 0.012 | inactive | CCOc1ccccc1S(=O)(=O)N1CC(c2nc(-c3ccc(F)cc3)no2)C1 | 105 | 101 | 110 | Efficacy ([1]; tested as the 2H-labelled form): 100%; Efficacy ([4]; tested as the 2H-labelled form): 101%; Efficacy ([6]; tested as the 2H-labelled form): 83%; inhibition ([7]; tested as the 2H-labelled form): inactive; Efficacy ([9]; tested as the 2H-labelled form): 55%; IC50 [12]: 3200 nM; Efficacy ([11]; tested as the 2H-labelled form): inactive |
| – | – | – | – | – | – | – | – | CCOc1ccccc1S(=O)(=O)N1CC(c2nc(-c3ccc(OC)cc3)no2)C1 | – | – | – | EC50 [13]: 7100 nM; Efficacy [14]: 21% |
| 820 | 640 | > 10000 | inactive | < 10 | 55 | 0.022 | inactive | CCOc1ccccc1S(=O)(=O)N1CC(c2nc(-c3ccsc3)no2)C1 | 102 | 100 | 72 | Papp [16]: 31.1 10^-6 cm/s; Ratio [17]: 0.65 |
| 1500 | 1580 | 5900 | inactive | 71 | 56 | 0.014 | inactive | O=S(=O)(c1cccc2cccnc12)N1CC(c2nc(-c3ccc(F)cc3)no2)C1 | 98 | 100 | 112 | – |
| 970 | 700 | > 10000 | inactive | < 10 | 65 | 0.024 | inactive | CCOc1ccccc1S(=O)(=O)N1CC(c2nc(-c3ccc(F)s3)no2)C1 | 105 | 100 | 103 | – |
| 2000 | 430 | > 10000 | inactive | 59 | 44 | 0.014 | inactive | CCOc1ccccc1S(=O)(=O)N1CC(c2nc(-c3ccc(F)cc3Cl)no2)C1 | 95 | 100 | 95 | IC50 [12]: 2100 nM |
| 1100 | 1090 | > 10000 | inactive | < 10 | 47 | < 0.01 | inactive | CC(C)Oc1ccccc1S(=O)(=O)N1CC(c2nc(-c3ccsc3)no2)C1 | 103 | 101 | 109 | – |

| Structure (SMILES) | IC50 [2] [nM] | IC50 [3] [nM] | IC50 [5] [nM] | inhibition [7] | Activity [8] [%] | Efficacy [9] [%] | Fu [10] | Efficacy [11] | Efficacy [1] [%] | Efficacy [4] [%] | Efficacy [6] [%] | also measured |
| --- | --- | --- | --- | --- | --- | --- | --- | --- | --- | --- | --- | --- |
| Cc1ccc2cccc(S(=O)(=O)N3CC(c4nc(-c5ccc(F)cc5)no4)C3)c2n1 | 670 | 320 | > 10000 | inactive | 26 | 76 | < 0.01 | inactive | 99 | 100 | 72 | inhibition (INH) [15]: Not Active |
